Assay results: ChEMBL document CHEMBL1133060, “N-(indol-3-ylglyoxylyl)piperidines: high affinity agonists of human GABA-A receptors containing the alpha1 subunit” (Bioorg Med Chem Lett, 2000)
pKi: −log10 of the molar value.

How the values were obtained:
[1] = molecular target: T1, GABA-A receptor; alpha-1/beta-2/gamma-2 (Homo sapiens, UniProt P14867+P18507+P47870); assay: Binding affinity evaluated by ability to displace [3H]Ro-151788 from recombinant human Gamma-aminobutyric acid A receptor alpha-1-beta-2-gamma-2 expressed in L(tk-)cells; type: cell-based
T1 sequence (P14867 whole entry): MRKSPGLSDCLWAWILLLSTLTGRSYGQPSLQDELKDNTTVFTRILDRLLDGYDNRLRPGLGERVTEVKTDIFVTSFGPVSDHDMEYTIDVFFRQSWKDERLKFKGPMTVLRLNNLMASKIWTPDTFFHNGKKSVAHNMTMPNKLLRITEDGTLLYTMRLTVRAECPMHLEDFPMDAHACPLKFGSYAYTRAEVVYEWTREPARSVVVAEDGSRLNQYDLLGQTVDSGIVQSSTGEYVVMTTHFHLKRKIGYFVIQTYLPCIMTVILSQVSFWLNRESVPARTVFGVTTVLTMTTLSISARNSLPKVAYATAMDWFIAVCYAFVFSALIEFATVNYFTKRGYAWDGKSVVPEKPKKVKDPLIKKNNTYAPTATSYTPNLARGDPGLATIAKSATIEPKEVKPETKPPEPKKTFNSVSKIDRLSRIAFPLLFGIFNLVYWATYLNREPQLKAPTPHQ
T1 sequence (P47870 whole entry): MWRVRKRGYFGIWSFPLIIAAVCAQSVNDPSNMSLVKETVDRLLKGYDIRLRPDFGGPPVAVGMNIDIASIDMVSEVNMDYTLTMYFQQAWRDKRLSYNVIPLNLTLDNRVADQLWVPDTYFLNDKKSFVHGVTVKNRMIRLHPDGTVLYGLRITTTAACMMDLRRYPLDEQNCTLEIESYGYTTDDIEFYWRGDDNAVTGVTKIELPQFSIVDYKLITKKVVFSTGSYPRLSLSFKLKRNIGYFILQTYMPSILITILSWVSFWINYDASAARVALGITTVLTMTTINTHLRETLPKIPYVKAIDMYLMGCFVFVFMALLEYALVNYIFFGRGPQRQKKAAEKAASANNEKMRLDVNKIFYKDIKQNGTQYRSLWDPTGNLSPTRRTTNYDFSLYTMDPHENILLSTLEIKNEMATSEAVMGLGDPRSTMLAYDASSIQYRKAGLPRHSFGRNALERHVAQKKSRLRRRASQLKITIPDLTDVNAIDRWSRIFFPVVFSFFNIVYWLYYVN
T1 sequence (P18507 whole entry): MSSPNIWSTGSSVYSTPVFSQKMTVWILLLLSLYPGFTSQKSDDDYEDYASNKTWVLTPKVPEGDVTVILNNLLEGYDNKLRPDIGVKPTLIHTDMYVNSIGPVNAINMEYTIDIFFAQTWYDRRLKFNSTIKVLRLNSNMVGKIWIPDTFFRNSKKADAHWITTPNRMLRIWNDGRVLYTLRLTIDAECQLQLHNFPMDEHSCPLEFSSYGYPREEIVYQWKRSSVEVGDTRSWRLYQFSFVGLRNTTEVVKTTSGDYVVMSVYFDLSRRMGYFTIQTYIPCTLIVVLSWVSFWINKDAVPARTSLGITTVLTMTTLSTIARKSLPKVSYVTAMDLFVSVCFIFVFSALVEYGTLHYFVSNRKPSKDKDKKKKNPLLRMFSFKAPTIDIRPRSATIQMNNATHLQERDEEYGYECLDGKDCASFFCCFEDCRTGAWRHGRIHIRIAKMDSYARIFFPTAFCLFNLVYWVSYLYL

[2] = molecular target: T2, GABA-A receptor; alpha-2/beta-3/gamma-2 (Homo sapiens, UniProt P18507+P28472+P47869); assay: Binding affinity evaluated by ability to displace [3H]-Ro-15-1788 from recombinant human Gamma-aminobutyric acid A receptor alpha-2-beta-3-gamma-2 expressed in L(tk-)cells; type: cell-based
T2 sequence (P18507 whole entry): T1 sequence (P18507 whole entry)
T2 sequence (P28472 whole entry): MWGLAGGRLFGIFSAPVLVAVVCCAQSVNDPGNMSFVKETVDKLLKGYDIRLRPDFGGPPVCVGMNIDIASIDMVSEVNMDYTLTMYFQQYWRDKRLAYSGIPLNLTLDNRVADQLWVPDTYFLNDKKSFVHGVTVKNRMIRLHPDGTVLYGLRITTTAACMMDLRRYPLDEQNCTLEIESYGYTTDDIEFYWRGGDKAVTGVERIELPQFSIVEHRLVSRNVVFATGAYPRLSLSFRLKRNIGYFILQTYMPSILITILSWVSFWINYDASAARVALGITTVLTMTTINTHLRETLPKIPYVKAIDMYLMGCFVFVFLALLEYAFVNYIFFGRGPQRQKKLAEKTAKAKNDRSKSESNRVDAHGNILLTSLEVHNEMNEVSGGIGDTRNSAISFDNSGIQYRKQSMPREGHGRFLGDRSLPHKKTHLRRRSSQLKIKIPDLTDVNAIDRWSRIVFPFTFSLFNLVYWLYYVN
T2 sequence (P47869 whole entry): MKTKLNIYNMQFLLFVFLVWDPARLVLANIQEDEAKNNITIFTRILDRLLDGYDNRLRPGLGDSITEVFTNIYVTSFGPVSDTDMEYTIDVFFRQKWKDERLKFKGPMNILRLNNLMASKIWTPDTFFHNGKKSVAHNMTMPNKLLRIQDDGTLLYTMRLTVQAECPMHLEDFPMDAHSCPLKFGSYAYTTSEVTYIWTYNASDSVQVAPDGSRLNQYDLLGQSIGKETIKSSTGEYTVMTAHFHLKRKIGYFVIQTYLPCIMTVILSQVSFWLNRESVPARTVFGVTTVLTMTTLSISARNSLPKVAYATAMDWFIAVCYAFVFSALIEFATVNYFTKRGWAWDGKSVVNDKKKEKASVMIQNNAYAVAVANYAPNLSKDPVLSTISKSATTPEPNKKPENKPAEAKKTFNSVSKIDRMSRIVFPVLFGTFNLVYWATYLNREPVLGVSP

[3] = molecular target: T3, GABA-A receptor; alpha-3/beta-3/gamma-2 (Homo sapiens, UniProt P18507+P28472+P34903); assay: Binding affinity evaluated by ability to displace [3H]Ro-151788 from recombinant human Gamma-aminobutyric acid A receptor alpha-3-beta-3-gamma-2 expressed in L(tk-)cells; type: cell-based
T3 sequence (P18507 whole entry): T1 sequence (P18507 whole entry)
T3 sequence (P28472 whole entry): T2 sequence (P28472 whole entry)
T3 sequence (P34903 whole entry): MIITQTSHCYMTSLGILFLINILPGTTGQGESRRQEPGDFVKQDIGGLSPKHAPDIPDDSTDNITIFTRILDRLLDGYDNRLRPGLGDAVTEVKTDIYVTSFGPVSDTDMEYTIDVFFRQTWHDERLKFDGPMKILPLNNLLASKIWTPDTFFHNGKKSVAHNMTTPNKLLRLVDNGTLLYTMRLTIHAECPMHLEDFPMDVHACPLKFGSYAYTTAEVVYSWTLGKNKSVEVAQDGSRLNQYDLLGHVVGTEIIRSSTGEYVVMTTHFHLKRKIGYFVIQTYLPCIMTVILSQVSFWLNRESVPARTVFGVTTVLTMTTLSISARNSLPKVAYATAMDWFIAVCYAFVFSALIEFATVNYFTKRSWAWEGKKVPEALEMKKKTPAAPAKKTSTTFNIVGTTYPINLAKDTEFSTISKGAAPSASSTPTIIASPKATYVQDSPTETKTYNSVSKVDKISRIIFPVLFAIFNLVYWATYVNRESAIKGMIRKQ

[4] = molecular target: T4, GABA-A receptor; alpha-1/beta-2/gamma-2 (Homo sapiens) (UniProt P14867+P47870+P18507); assay: Ability to affect GABA-induced chloride current in Xenopus oocytes transiently expressing human GABA-A alpha-1-beta-2-gamma-2 receptors using two-electrode voltage-clamp electrophysiology at test concentration of 30 uM; type: functional, cell-based; conditions: Oocyte
Summary of the method: (§1)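 The GABA EC20 (concentration giving 20% of maximal GABA current) was determined separately for each oocyte, range 4–30 μM. Compound was then coapplied with GABA at that EC20 to measure modulation of the current. Mean ± SEM, n = 3-5.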

[5] = molecular target: T4, GABA-A receptor; alpha-1/beta-2/gamma-2 (Homo sapiens); assay: Ability to affect GABA-induced chloride current in Xenopus oocytes transiently expressing human GABA-A alpha-1-beta-2-gamma-2 receptors using two-electrode voltage-clamp electrophysiology at test concentration of 3 uM; type: functional, cell-based; conditions: Oocyte; summary of the method: as §1

O=C(C(=O)N1CCCC(C(=O)OCc2ccccc2)C1)c1c[nH]c2ccccc12 (centres undefined)
pKi [1]: 7.11 | pKi [2]: 6.74 | pKi [3]: 7.04

CN(Cc1ccccc1)C(=O)C1CCCN(C(=O)C(=O)c2c[nH]c3ccccc23)C1 (centres undefined)
pKi [1]: 7.85 | pKi [2]: 7.40 | pKi [3]: 7.02

O=C(C(=O)N1CCCC(C(=O)NCc2ccccc2)C1)c1c[nH]c2ccccc12 (centres undefined)
pKi [1]: 6.52 | pKi [2]: 6.01 | pKi [3]: 5.82

CCOC(=O)[C@@H]1C[C@H](C(=O)OCC)CN(C(=O)C(=O)c2c[nH]c3ccccc23)C1
pKi [1]: 7.85 | pKi [2]: 7.66 | pKi [3]: 7.64

CN(Cc1ccccc1)C(=O)[C@H]1CCCN(C(=O)C(=O)c2c[nH]c3ccccc23)C1
pKi [1]: 6.85 | pKi [2]: 6.60 | pKi [3]: 6.17

CCOC(=O)CC1CCCN1C(=O)C(=O)c1c[nH]c2ccccc12 (centres undefined)
pKi [1]: 6.05 | pKi [2]: 6.37 | Efficacy [4]: 28% | pKi [3]: 6.24

CCOC(=O)C1CCCN(C(=O)C(=O)c2c[nH]c3ccccc23)C1 (centres undefined)
pKi [1]: 6.06 | pKi [2]: 6.41 | pKi [3]: 6.00

CCOC(=O)[C@@H]1C[C@@H](C(=O)OCC)CN(C(=O)C(=O)c2c[nH]c3ccccc23)C1
pKi [1]: 6.40 | pKi [2]: 6.70 | pKi [3]: 6.60

CCOC(=O)CC1CCCN1C(=O)C(=O)c1c[nH]c2c(OC)cccc12 (centres undefined)
pKi [1]: 6.34 | pKi [2]: 6.57 | pKi [3]: 6.49

O=C(C(=O)N1Cc2ccccc2C1)c1c[nH]c2ccccc12
pKi [1]: 6.70 | pKi [2]: 5.89 | pKi [3]: 4.72 | Efficacy [5]: 64%

O=C(C(=O)N1CCc2ccccc2C1)c1c[nH]c2ccccc12
pKi [1]: 6.42 | pKi [2]: 6.17 | pKi [3]: 6.14

O=C(C(=O)N1CCCC1Cc1ccccc1)c1c[nH]c2ccccc12 (centres undefined)
pKi [1]: 6.36 | pKi [2]: 6.08 | pKi [3]: 6.02

CN(Cc1ccccc1)C(=O)[C@@H]1CCCN(C(=O)C(=O)c2c[nH]c3ccccc23)C1
pKi [1]: 8.14 | pKi [2]: 7.72 | pKi [3]: 7.30

CCOC(=O)CC1CCCN1C(=O)C(=O)c1c[nH]c2c(C)cccc12 (centres undefined)
pKi [1]: 6.29 | pKi [2]: 6.36 | pKi [3]: 6.30
